GSTO1 counter: GSTO1 inhibition, counter-screen for RBBP9 inhibitors; inhibition, % at 5.96 µM; P78417; 1.1% of 300,000 active; recombinant GSTO1, activity-based probe fluorescence polarization;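 active = inhibition above the campaign mean inhibition plus 3 SD, cut at about 35% in these data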;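 note: 0% = GSTO1-1 with DMSO and 100% = wells lacking GSTO1-1 enzyme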
Target sequence (P78417 whole entry, looked up): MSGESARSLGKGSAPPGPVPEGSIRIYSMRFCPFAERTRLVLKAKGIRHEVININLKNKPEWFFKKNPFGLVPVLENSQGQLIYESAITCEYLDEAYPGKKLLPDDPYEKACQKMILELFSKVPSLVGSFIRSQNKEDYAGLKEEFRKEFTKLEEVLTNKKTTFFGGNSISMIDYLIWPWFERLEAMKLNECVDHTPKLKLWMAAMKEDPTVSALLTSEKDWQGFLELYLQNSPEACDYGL
SIAE primary: human SIAE inhibition, primary screen; 0.69% of 370,000 active; Q9HAT2; AID 1053197; inhibition, % at 9.66 µM; SIAE FP-Rh probe binding, fluorescence polarization;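 active = inhibition above a cutoff: mean of compounds within the control limits plus 3 SD of those, cut at about 17% in these data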;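 note: 0% = plate median of compound wells and 100% = probe without SIAE protein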
Target sequence (Q9HAT2 whole entry, looked up): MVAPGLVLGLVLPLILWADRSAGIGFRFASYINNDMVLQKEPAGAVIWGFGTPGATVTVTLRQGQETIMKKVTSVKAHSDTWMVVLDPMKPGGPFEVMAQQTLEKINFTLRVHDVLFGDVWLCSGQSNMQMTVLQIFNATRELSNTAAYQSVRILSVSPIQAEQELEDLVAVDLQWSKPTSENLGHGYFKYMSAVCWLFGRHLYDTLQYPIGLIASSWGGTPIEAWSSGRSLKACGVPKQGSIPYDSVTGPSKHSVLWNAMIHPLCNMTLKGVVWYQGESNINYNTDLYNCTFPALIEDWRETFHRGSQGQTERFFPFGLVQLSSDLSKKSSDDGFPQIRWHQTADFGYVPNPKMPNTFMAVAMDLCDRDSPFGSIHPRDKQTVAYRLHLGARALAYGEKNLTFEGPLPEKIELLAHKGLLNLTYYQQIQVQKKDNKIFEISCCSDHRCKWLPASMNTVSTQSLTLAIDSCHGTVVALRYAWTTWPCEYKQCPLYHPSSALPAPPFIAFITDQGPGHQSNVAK
PAD4 FP inh: inhibitors of human PAD4; Q9UM07; recombinant PAD4, RCA probe fluorescence polarization; inhibition, % at 6.36 µM; 0.41% of 330,000 active;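 active = percent inhibition above a cutoff equal to the mean of all tested compounds plus 3 SD, cut at about 15% in these data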;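 note: 0% = PAD4 with RCA probe and DMSO and 100% = probe without PAD4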
TCR-CD3 inh: blocks the human TCR-CD3 interaction. TAMRA-labeled TCR probe fluorescence, biochemical. inhibition, % at 9.4 µM. 0.37% of 360,000 active. AID 651800; in the data active = inhibition above about 19%;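 note: recombinant mutant TCR 2C K166C tagged with TAMRA read by polarization; 0% = receptor in buffer alone and 100% = receptor with positive control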
TDP2 inh: TDP2 (human) inhibition, absorbance primary screen. O95551. recombinant TDP2, T5PNP hydrolysis, p-nitrophenol absorbance 415 nm. inhibition, % at 12.8 µM. 0.34% of 370,000 active. AID 720702;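 active = inhibition above the mean of all tested compounds plus 3 SD, set per campaign, cut at about 25% in these data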;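 note: 0% = DMSO with enzyme and 100% = buffer with substrate but no TDP2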
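Read-out basis: percent inhibition. System: recombinant human TDP2. Buffer or medium: Mg2+-containing Tris-HCl buffer, pH 7.5. Repeats: single replicate. Timing: reaction 2 h, 37 °C. Benchmarks: high control without enzyme, low control DMSO plus TDP2. Probe or stimulus: 5 mM T5PNP. Doses: 12.8 µM only. Measured by: epi absorbance of p-nitrophenol freed from T5PNP by hydrolysis.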
Apaf-1 inh: human Apaf-1 inhibition; reconstituted apoptosome caspase-3 activity, DEVD-Rh110 fluorescence; inhibition, % at 20 µM; 0.71% of 330,000 active; O14727; active = inhibition of at least 40% at 20 µM;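 note: plate controls were DMSO wells for no effect and DEVD-CHO caspase inhibitor wells for full effect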
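Material: cell-free apoptosome with Apaf-1, procaspase-3 and caspase-9; Buffer or medium: Hepes pH 7.5 with detergent and BSA; Reagent: cytochrome c trigger plus (Z-DEVD)2-Rh110 caspase-3 substrate; Times: compound with Apaf-1, dATP, procaspase-3 30 min, then 50 min reaction, room temperature; Technique: Rh110 fluorescence intensity.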
GSTO1 inh conf: confirmation of human GSTO1 inhibitors | shares compounds with GSTO1 counter | recombinant GSTO1, probe fluorescence polarization | inhibition, % at 5.96 µM | 54% of 2,400 active;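 active = inhibition above the primary screen's cutoff, its mean inhibition plus 3 SD, cut at about 35% in these data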;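 note: loss of polarization as inhibitors block binding of rhodamine sulfonate ester activity probe; 0% = GSTO1 with DMSO and 100% = wells lacking GSTO1 enzyme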
GSTO1 ABPP inh: GSTO1 (human) inhibition by gel ABPP | AID 463110 | recombinant GSTO1, gel ABPP SE-Rh probe fluorescence | 30% of 130 active | inhibition, % at 1 µM | shares compounds with GSTO1 counter;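 active = inhibition of the enzyme GSTO1 above about 75%, limit read from the data; inactive = inhibition below that limit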
Starred values were filed as active, the others as inactive; . = not tested or not shown. Compounds with a hit are over-represented: about 2.4% of the library has one in this group of screens.

SMILES	GSTO1 counter	SIAE primary	PAD4 FP inh	TCR-CD3 inh	TDP2 inh	Apaf-1 inh	GSTO1 inh conf	others
CC1(C)Cc2c(c(N3CCOCC3)nc3sc4c(NCc5ccccc5)nnnc4c23)CS1	-8.2	-16.5	1.8	8.2	0.9	-1.8	.
Cc1[nH][nH]c(=O)c1C(c1ccc(Br)cc1)c1c(C)[nH][nH]c1=O	15.6	3.8	-12.3	-8.2	-4.2	11.9	.
COc1ccc2c(c1)c1nc3n(c(=O)c1n2CC(=O)Nc1cc(C)[nH]n1)CCS3	91.9*	-7.5	0.3	-0.1	13.2	-13.8	4.1
N/C(=C\C(=O)c1cc(Cl)ccc1O)C(Cl)(Cl)Cl	65.2*	10.3	-2.3	12.6	-19.2	-5.6	77.1*
CCOc1cc(-c2nc3n(c(=O)c2C#N)CCS3)ccc1O	4.8	1.9	2.8	5.5	-11.1	15.8	.
CCSc1ccc([C@@H]2[C@@H]3C(=O)N(CC)C(=O)[C@@H]3[C@]3(C(=O)OC)CCCCN23)cc1OC	5.1	3.2	-3.0	-11.7	0.1	4.6	.
COc1ccc(/C=C/C(=O)Nc2ccc(N3CCOCC3)cc2)cc1	1.0	-2.0	-0.9	5.3	7.6	.	.
Oc1ccc(C2CNCc3sccc32)cc1O (stereo not drawn)	48.5*	11.8	4.4	-1.8	3.1	1.1	7.1
Cc1ccc(NC(=O)c2cnccn2)cc1C	0.1	-5.0	1.6	-3.5	-18.8	6.0	.
COc1ccc(C(=O)c2c(C(F)(F)F)oc3c2C(=O)c2ccccc2C3=O)cc1OC	76.7*	6.1	34.2*	3.5	11.1	84.6*	64.7*
CC12CCC(C(=O)N(CC3CO3)C1=O)C2(C)C (stereo not drawn)	60.8*	6.3	2.4	6.4	14.4	0.2	77.2*	GSTO1 ABPP inh=7.0
CC1CN(c2ccc(Cl)nn2)CC(C)O1 (stereo not drawn)	0.4	-3.6	-0.5	-3.5	-3.5	5.0	.
C=CCN(C(=O)c1cccc(N2C(=O)C3CC=CC(C)C3C2=O)c1)c1ccccc1 (stereo not drawn)	8.3	5.3	-2.6	-0.6	11.0	-9.3	.
O=C(N[C@H]1CCC(=O)N([C@H](CSc2ccc(Br)cc2)Cc2ccccc2)CC1)OCc1ccccc1	.	-9.8	-0.9	-1.1	-12.8	31.9	.
NC(=O)CCn1c(C(=O)c2ccc(Cl)cc2)c2ccccc2[n+]1[O-]	50.4*	2.7	-2.3	1.6	-5.0	-6.7	7.7
CC(C)=CCc1c(O)c(CC=C(C)C)c2c(c1O)-c1cc(O)c(O)cc1CC2	38.9*	.	1.9	.	.	18.8	-6.8
ClCc1cc2ccccc2nc1Cl	43.0*	-0.7	-6.4	-11.3	1.0	-8.6	94.8*	GSTO1 ABPP inh=40.0
Cn1c(=O)c2[nH]c(-c3ccccc3O)nc2n(C)c1=O	38.0*	.	-2.5	.	.	7.3	13.3
NNC(=O)C1CCN(S(=O)(=O)c2ccc(Cl)cc2)CC1	5.1	-2.2	1.9	-1.7	9.2	-5.1	.
Cc1cccc(N/N=C/c2ccc(O)c(O)c2O)c1	56.2*	-1.7	-0.1	6.2	-11.3	8.0	22.7
CCOC(=O)c1ccccc1NC1c2ccccc2C(=O)N1c1ccc(C)cn1 (stereo not drawn)	75.7*	-4.3	-0.2	-9.2	-0.2	18.3	6.1
Cn1c(NC(=O)c2ccc(Cl)cc2)cc(=O)n(C)c1=O	-3.1	0.1	1.2	9.1	6.1	6.3	.
CC1=CC(C)(C)N(C(=O)CCl)c2ccccc21	65.1*	-1.0	3.6	-2.6	-10.2	9.0	57.9*	GSTO1 ABPP inh=31.0
O=C(CCCC(=O)Nc1cccc(Br)c1)N/N=C/c1cc([N+](=O)[O-])ccc1O	-19.0	6.0	-7.2	9.2	-16.2	10.0	.
Cc1ccc(S(=O)(=O)N2CCC(C(=O)NCc3ccccc3CN3CCCC3)CC2)cc1C	.	1.5	0.3	-0.7	-2.4	9.6	.
SMILES	GSTO1 counter	SIAE primary	PAD4 FP inh	TCR-CD3 inh	TDP2 inh	Apaf-1 inh	GSTO1 inh conf	others
COc1ccc(-n2cc(CNCCN3CCOC3=O)c(-c3ccccc3Cl)n2)cc1	10.5	-2.0	-7.5	-0.7	-18.8	-14.4	.
Cc1nn(-c2ccccc2)c2c1C1(C(=O)N(C(C)C)c3ccccc31)C(C#N)=C(N)O2 (stereo not drawn)	40.1*	2.9	-1.8	1.7	-3.8	23.2	10.9
COc1ccc2[nH]cc(C(=O)CCl)c2c1	83.4*	1.2	4.3	-3.7	-6.1	-6.1	100.2*
O=C1CCCN1CCCNc1ncnc2sccc12	9.0	-4.4	-4.8	4.4	-7.4	-5.7	.
C/C(=N\NS(=O)(=O)c1ccc(Cl)c([N+](=O)[O-])c1)c1ccc(C)o1	49.3*	-3.6	1.9	-6.2	-2.6	-0.8	26.6
COc1ccc(Sc2ccc(/C=C3\C(=O)NN(c4ccccc4)C3=O)o2)cc1	42.4*	9.1	0.1	4.6	2.3	6.1	58.1*
O=C(Cc1c[nH]c2ccccc12)Nc1ccc(Nc2cccnc2)c(-c2cccc(Cl)c2)c1	.	9.5	.	-4.1	3.8	.	.
O=C(CSc1nc2ncc(Br)cc2[nH]1)Nc1ccc2c(c1)OCO2	45.4*	-5.0	-2.9	8.1	-6.2	13.0	53.4*
CC(C)c1cc(C(=O)Nc2ccc3c(c2)OCO3)no1	5.1	3.7	-4.7	-7.1	1.0	-4.1	.
COC/C=C/C1=CC2=CC(=O)C(C)(OC(=O)c3cnc4ccccc4n3)C(=O)C2=CN1c1ccccc1 (stereo not drawn)	37.7*	16.3	-0.9	9.1	3.4	14.7	3.5
CCOC(=O)C1=C(C)N(C)C(=O)NC1c1c(C)nn(-c2ccccc2)c1C (stereo not drawn)	9.1	5.2	2.2	-7.4	-6.7	2.5	.
O=C(O)c1cccc(NS(=O)(=O)c2ccc(-c3ccc(S(=O)(=O)Nc4cccc(C(=O)O)c4)cc3)cc2)c1	4.3	-8.4	-1.5	8.2	4.8	6.0	.
CCCC1NC(=S)N(C2CCCCC2)C1=O (stereo not drawn)	40.2*	-0.7	-0.5	1.1	1.4	9.7	2.9
Cc1c(C)c2c(C)nn(-c3ccccc3)c2[nH]c1=O	-0.1	1.8	1.3	-3.9	0.9	-6.6	.
Cc1cccc([C@@H]2[C@@H]3C(=O)N(Cc4ccccc4)C(=O)[C@@H]3[C@]3(Cc4ccc(Cl)cc4)C(=O)N(c4cccc(Br)c4)C(=O)N23)c1	70.5*	-11.3	-0.7	2.7	6.2	10.8	1.7
N#CCC(=O)N/N=C/c1ccc(OCc2ccccc2)cc1	-11.0	-5.3	-7.5	8.3	-3.5	4.7	.
CC1=NN(c2ccccc2)C(=O)/C1=C\c1cn(-c2ccccc2)nc1C	6.1	4.5	-3.3	-0.8	-4.2	23.0	.
COc1ccc(/C=N/Nc2nc(C)cc(-c3ccccc3)n2)c(OC)c1	8.0	-1.3	0.6	-1.7	1.3	-2.0	.
Cc1cc(O)c(C(C)C)cc1N=Cc1ccccc1O	53.8*	8.6	-6.9	-6.2	0.7	36.4	4.0
